ChEMBL document CHEMBL1121608, “Modification of the 5' position of purine nucleosides. 2. Synthesis and some cardiovascular properties of adenosine-5'-(N-substituted)carboxamides” (J Med Chem, 1980)

Columns and labels:
Canis familiaris [1] = test: Total time in minutes elapsed from the initiation of the change until return to the pretest value of blood pressure in coronary sinus of anesthetized dog at intravenous dosage of 1 mg/kg; assay type: functional, Canis lupus familiaris
Canis familiaris [2] = test: Total time in minutes elapsed from the initiation of the change until return to the pretest value of blood pressure in coronary sinus of anesthetized dog at intravenous dosage of 5 mg/kg; assay type: functional, Canis lupus familiaris
Canis familiaris [3] = test: Total time in minutes elapsed from the initiation of the change until return to the pretest value of heart rate in coronary sinus of anesthetized dog at intravenous dosage of 1 mg/kg; assay type: functional, Canis lupus familiaris
Canis familiaris [4] = test: Total time in minutes elapsed from the initiation of the change until return to the pretest value of heart rate in coronary sinus of anesthetized dog at intravenous dosage of 5.00 mg/kg; assay type: functional, Canis lupus familiaris
Canis familiaris [5] = test: Total time in minutes elapsed from the initiation of the change until return to the pretest value of oxygen partial pressure in coronary sinus of anesthetized dog at intravenous dosage of 1 mg/kg; assay type: functional, Canis lupus familiaris
Method in brief: (§1)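 Open-chest anesthetized dogs given compound by intravenous injection. Coronary sinus PO2 was monitored, and duration was the total time in minutes from the onset of the change until return to the pretest value.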

Canis familiaris [6] = test: Total time in minutes elapsed from the initiation of the change until return to the pretest value of oxygen partial pressure in coronary sinus of anesthetized dog at intravenous dosage of 5 mg/kg; assay type: functional, Canis lupus familiaris; method in brief: as §1
Canis familiaris [7] = test: tested for the percent increase in heart rate (HR) in open chest anesthetized dog at intravenous dosage of 1 mg/kg; assay type: functional, Canis lupus familiaris
Canis familiaris [8] = test: Tested for the percent increase in aortic blood pressure (BP) in open chest anesthetized dog at intravenous dosage of 5.00 mg/kg; assay type: functional, Canis lupus familiaris, Artery
Method in brief: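 Open-chest anesthetized dogs, compound given iv at the stated dose. Aortic blood pressure is reported as the change from the control (pre-dose) value. Other set-up follows the group's earlier cardiovascular protocol.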

Canis familiaris [9] = test: tested for the percent increase in aortic blood pressure (BP) in open chest anesthetized dog at intravenous dosage of 1 mg/kg; assay type: functional, Canis lupus familiaris, Artery
Method in brief: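 Open-chest anesthetized dogs received intravenous doses. Aortic blood pressure was recorded as the change from control.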

Canis familiaris [10] = test: Tested for the percent increase in coronary sinus partial pressure of oxygen (PO2) in open chest anesthetized dog at intravenous dosage of 5.00 mg/kg; assay type: functional, Canis lupus familiaris
Canis familiaris [11] = test: tested for percent increase in coronary sinus partial pressure of oxygen (PO2) in open chest anesthetized dog at intravenous dosage of 1 mg/kg; assay type: functional, Canis lupus familiaris
[12] = Lethal dose in mice after intraperitoneal administration; assay type: toxicity, organism-based; conditions: mouse, in vivo, ip
Method in brief: (§2)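 Male and female mice, three per dose group, were given the compound by the stated route in increments of 0.5 log doses. The LD50 was estimated as an approximate value.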

[13] = Lethal dose in mice after peroral administration; assay type: toxicity, organism-based; conditions: mouse, in vivo, po; method in brief: as §2
Canis familiaris [14] = test: Total time in minutes elapsed from the initiation of the change until return to the pretest value of blood pressure in coronary sinus of anesthetized dog at intravenous dosage of 0.01 mg/kg; assay type: functional, Canis lupus familiaris
Canis familiaris [15] = test: Total time in minutes elapsed from the initiation of the change until return to the pretest value of blood pressure in coronary sinus of anesthetized dog at intravenous dosage of 0.10 mg/kg; assay type: functional, Canis lupus familiaris; conditions: dose 0.1 mg/kg
Method in brief: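 Open-chest anesthetized dogs were given the compound intravenously. Duration is the total minutes from the start of the change until return to the pretest value. Blood pressure was recorded as change from control.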

Canis familiaris [16] = test: Total time in minutes elapsed from the initiation of the change until return to the pretest value of heart rate in coronary sinus of anesthetized dog at intravenous dosage of 0.01 mg/kg; assay type: functional, Canis lupus familiaris
Canis familiaris [17] = test: Total time in minutes elapsed from the initiation of the change until return to the pretest value of heart rate in coronary sinus of anesthetized dog at intravenous dosage of 0.10 mg/kg; assay type: functional, Canis lupus familiaris; conditions: dose 0.1 mg/kg
Canis familiaris [18] = test: Total time in minutes elapsed from the initiation of the change until return to the pretest value of oxygen partial pressure in coronary sinus of anesthetized dog at intravenous dosage of 0.01 mg/kg; assay type: functional, Canis lupus familiaris
Canis familiaris [19] = test: Total time in minutes elapsed from the initiation of the change until return to the pretest value of oxygen partial pressure in coronary sinus of anesthetized dog at intravenous dosage of 0.10 mg/kg; assay type: functional, Canis lupus familiaris; conditions: dose 0.1 mg/kg
Canis familiaris [20] = test: Tested for percent increase in coronary sinus partial pressure of oxygen (PO2) in open chest anesthetized dog at intravenous dosage of 0.01 mg/kg; assay type: functional, Canis lupus familiaris
Canis familiaris [21] = test: tested for the percent increase in heart rate (HR) in open chest anesthetized dog at intravenous dosage of 0.10 mg/kg; assay type: functional, Canis lupus familiaris; conditions: dose 0.1 mg/kg
Canis familiaris [22] = test: Tested for the percent increase in coronary sinus partial pressure of oxygen (PO2) in open chest anesthetized dog at intravenous dosage of 0.10 mg/kg; assay type: functional, Canis lupus familiaris; conditions: dose 0.1 mg/kg
Canis familiaris [23] = test: Total time in minutes elapsed from the initiation of the change until return to the pretest value of blood pressure in coronary sinus of anesthetized dog at intravenous dosage of 0.05 mg/kg; assay type: functional, Canis lupus familiaris
Canis familiaris [24] = test: Total time in minutes elapsed from the initiation of the change until return to the pretest value of heart rate in coronary sinus of anesthetized dog at intravenous dosage of 0.05 mg/kg; assay type: functional, Canis lupus familiaris
Canis familiaris [25] = test: Total time in minutes elapsed from the initiation of the change until return to the pretest value of oxygen partial pressure in coronary sinus of anesthetized dog at intravenous dosage of 0.05 mg/kg; assay type: functional, Canis lupus familiaris
Canis familiaris [26] = test: tested for the percent increase in heart rate (HR) in open chest anesthetized dog at intravenous dosage of 0.05 mg/kg; assay type: functional, Canis lupus familiaris
Canis familiaris [27] = test: tested for percent increase in coronary sinus partial pressure of oxygen (PO2) in open chest anesthetized dog at intravenous dosage of 0.05 mg/kg; assay type: functional, Canis lupus familiaris

Nc1ncnc2c1ncn2C1O[C@H](C(=O)NC23CC4CC(CC(C4)C2)C3)[C@@H](O)[C@H]1O (stereo partly specified)
Duration (Canis familiaris [1]): 1 min | Duration (Canis familiaris [2]): 8 min | Duration (Canis familiaris [3]): 2 min | Duration (Canis familiaris [4]): 60 min | Duration (Canis familiaris [5]): 30 min | Duration (Canis familiaris [6]): 60 min | HR (Canis familiaris [7]): 55% | BP (Canis familiaris [8]): 5 mmHg | BP (Canis familiaris [9]): 22 mmHg | PO2 (Canis familiaris [10]): 209% | PO2 (Canis familiaris [11]): 56% | LD50 [12]: > 300 mg/kg | LD50 [13]: > 300 mg/kg

NC(=O)[C@H]1OC(n2cnc3c(N)ncnc32)[C@H](O)[C@@H]1O (stereo partly specified)
Duration (Canis familiaris [14]): 20 min | Duration (Canis familiaris [15]): 240 min | Duration (Canis familiaris [16]): 25 min | Duration (Canis familiaris [17]): 240 min | Duration (Canis familiaris [18]): 25 min | Duration (Canis familiaris [19]): 240 min | PO2 (Canis familiaris [20]): 79% | HR (Canis familiaris [21]): 72% | PO2 (Canis familiaris [22]): 41% | LD50 [12]: 5 mg/kg | LD50 [13]: 50 mg/kg

Nc1ncnc2c1ncn2C1O[C@H](C(=O)NCC2CC2)[C@@H](O)[C@H]1O (stereo partly specified)
Duration (Canis familiaris [23]): 120 min | Duration (Canis familiaris [24]): 0 min | Duration (Canis familiaris [25]): 120 min | HR (Canis familiaris [26]): 0% | PO2 (Canis familiaris [27]): 47% | LD50 [12]: 20 mg/kg | LD50 [13]: 200 mg/kg
